Screens as filed in PubChem BioAssay.
PLAP act: human PLAP activation; purified PLAP enzyme, luminescent substrate read-out; hits give high values; activation fold at 20 µM; 96,000 compounds, 1.2% hits; in the data active means activation fold above about 2
Target sequence (P05187 whole entry, looked up): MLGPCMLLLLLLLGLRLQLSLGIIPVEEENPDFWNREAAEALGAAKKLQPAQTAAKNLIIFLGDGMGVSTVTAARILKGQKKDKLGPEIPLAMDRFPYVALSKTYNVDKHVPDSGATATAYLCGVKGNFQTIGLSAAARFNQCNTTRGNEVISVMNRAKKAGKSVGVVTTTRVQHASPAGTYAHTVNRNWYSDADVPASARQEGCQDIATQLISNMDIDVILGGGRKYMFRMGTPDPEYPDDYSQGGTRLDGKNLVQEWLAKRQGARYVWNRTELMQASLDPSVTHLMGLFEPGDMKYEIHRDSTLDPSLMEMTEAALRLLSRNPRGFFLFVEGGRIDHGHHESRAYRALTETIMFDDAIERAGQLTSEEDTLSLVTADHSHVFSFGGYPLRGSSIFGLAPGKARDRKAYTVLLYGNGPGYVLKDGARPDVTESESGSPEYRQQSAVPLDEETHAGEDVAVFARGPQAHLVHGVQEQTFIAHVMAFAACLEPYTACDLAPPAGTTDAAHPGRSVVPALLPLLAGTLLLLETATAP
Ecoli tolC: E. coli tolC mutant growth inhibition; E. coli BW25113 tolC mutant growth, OD615; growth inhibition, % at 10 µM (by protocol); 65,000 compounds, 2.2% hits;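 active means growth inhibition at or above a cutoff equal to the mean over every tested compound plus 3 SD, cut at about 60% in these data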;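 further: growth measured after 20 h incubation at 37 °C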
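test system = E. coli BW25113 ΔtolC::kan bacteria | medium = LB with kanamycin 50 µg/mL | signal = OD at 615 nm | schedule = 37 °C, 20 h exposure | evaluation = % inhibition of E. coli growth | compound dosing = one dose of 10 µM final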
PostGolgi yeast: growth inhibition of a yeast mutant, post-Golgi transport screen; post-Golgi transport phenotypic cell assay; inhibition, % at 10 µM; 98,000 compounds, 0.9% hits; AID 739;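 further: yeast cells grown in 1536-well plates; yeast grown about 18 h at 30C before absorbance read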
PostGolgi ctrl: inhibits growth of the yeast control strain; efflux-deficient yeast background strain, growth absorbance A615, 16 h; inhibition, % at 10 µM; 98,000 compounds, 5% hits; AID 738
HePTP inh: human HePTP phosphatase inhibition. P35236. recombinant HePTP phosphatase activity, OD absorbance. inhibition, % at 20 µM. 110,000 compounds, 0.64% hits; in the data active means inhibition above about 50%;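 further: plate controls were vehicle for no effect and reference inhibitor for full effect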
Ecoli WT expand: E. coli BW25113 growth inhibition, expanded screen; OD600 absorbance; growth inhibition, % at 100 µM; 98,000 compounds, 0.15% hits; AID 710;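 active means growth inhibition above about 50% at one test dose, limit read from the data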;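 further: growth measured after 20 h incubation at 37 °C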
Numbers without * were called inactive; . = no result shown. An excerpt weighted towards active compounds, which were near 5.4% of everything screened. Unless noted, no stated cut-off is given here; in the data, active means inhibition above about 30%; inactive means the rest.

SMILES	PLAP act	Ecoli tolC	PostGolgi yeast	PostGolgi ctrl	HePTP inh	Ecoli WT expand
Cc1ccc(C(=O)c2cn[nH]c2-c2cc(Cl)ccc2O)cc1	2.3*	13	0	38*	.	16
CCCC(=O)Nc1sc(C(=O)N(CC)CC)c(C)c1C(=O)OC	.	.	.	.	8	.
C=CCNC(=O)c1onc(CSc2ccccc2)c1C(=O)O	0.9	.	-4	17	.	-5
CCn1cnc2sc(C(=O)N(Cc3ccc(N(C)C)cc3)Cc3ccco3)c(C)c2c1=O	1.5	5	12	39*	9	-8
Cc1ccc(C(=O)Nc2ccc(NC(=O)c3ccc(Br)cc3)cc2)cc1	.	.	.	.	5	.
CCc1ccc(Nc2nc(N)nc(CSc3nnnn3-c3ccccc3)n2)cc1	1.4	11	4	37*	12	-9
Cc1ccc(C(C)C)c(OCC(=O)Nc2ncc(S(=O)(=O)c3ccc([N+](=O)[O-])cc3)s2)c1	.	.	.	.	5	.
CN(CC(=O)Nc1ccccc1N1CCOCC1)S(=O)(=O)c1ccc(Cl)cc1	1	.	14	24	.	-4
Oc1cccc(C=Nc2ccccc2O)c1	.	.	.	.	-16	.
O=C(Nc1ccc(F)cc1F)N1CCN(Cc2ccc3c(c2)OCO3)CC1	.	.	.	.	5	.
COc1ccc2c(c1)C(C)CC(C)(C)N2C(=O)CSc1ncn[nH]1 (stereo not given)	2.4*	0	-7	0	2	-5
CC1=CC(C)(C)N(C(=O)c2ccc(NS(C)(=O)=O)cc2)c2ccc(C)cc21	.	.	.	.	-11	.
O=S(=O)(O)c1cccc2c(N=Cc3cc(Cl)cc(Cl)c3O)cccc12	.	.	.	.	-17	.
CCN(Cc1ccccc1)S(=O)(=O)c1ccc(C(=O)Nc2nnc(-c3ccccc3OC)o2)cc1	1.7	98*	11	4	12	-3
CC(=O)c1ccc2c3c([nH]c2c1)CCCC3	.	.	.	.	-7	.
C/C(NN1CCN(C)CC1)=C(\C#N)C(=O)NCc1ccccc1	.	.	.	.	9	.
COc1ccc(NC(=O)COc2ccc(C(C)(C)c3ccccc3)cc2)c(OC)c1	.	.	.	.	102*	.
COc1ccccc1-c1nc(C#N)c(N2CCCCCC2)o1	1.4	.	-10	42*	.	3
Cc1cc(C)c2nc(N3CCC(C(=O)N4CCCC4)CC3)sc2c1	1.4	14	12	9	10	1
CC/C(C)=C1\SC(N2CCN(c3cccc(C(F)(F)F)c3)CC2)=NC1=O	0.9	.	16	32*	.	2
O=c1cc(N2CCCCC2)c(-c2ccccc2)nn1Cc1cccc(Cl)c1	0.9	.	-4	31*	.	-11
COc1ccc(S(=O)(=O)N2CCCC(C(=O)N3CCCCCC3)C2)cc1 (stereo not given)	1.6	-1	-3	66*	9	5
CCCc1[nH]nc2c1C(c1ccc(OC)c(Cn3nnc4ccccc43)c1)C(C#N)=C(N)O2 (stereo not given)	1.5	20	9	28	-6	9
Cc1ccc(C(=O)CSc2ncn[nH]2)cc1	2.3*	4	1	-9	-1	-7
COc1ccc2cc(CCNC(=O)c3ccc4c(c3)OCO4)c(=O)[nH]c2c1	1.1	11	-4	30*	3	-1
SMILES	PLAP act	Ecoli tolC	PostGolgi yeast	PostGolgi ctrl	HePTP inh	Ecoli WT expand
Nc1nc(Nc2ccc(Cl)cc2)nc2ccccc12	0.7	.	1	11	.	93*
Cn1c(=O)c2c(nc(Sc3nc4ccccc4o3)n2C)n(C)c1=O	.	.	.	.	-5	.
O=C(CN1CCN(c2cccc(C(F)(F)F)c2)CC1)Nc1cccc(C(F)(F)F)c1	1.4	.	-2	35*	.	-3
Brc1ccc(-c2nc(-c3ccccc3)no2)o1	0.9	98*	3	0	-6	7
Cc1ccc(-n2cc3c(-c4cccc(Br)c4)nnc(C)c3n2)cc1	1.4	.	99*	41*	.	-10
CC(=O)Nc1cc(-c2ccc(C)cc2)nn1Cc1ccccc1	.	.	.	.	104*	.
Oc1ccc(Cl)cc1-c1cc(-c2ccc(Br)cc2)n[nH]1	.	.	.	.	4	.
COc1ccc(-c2cn3cc(Cl)ccc3n2)cc1Br	.	.	.	.	-3	.
CCCCCCOC(=O)C(C#N)c1nc2ccccc2nc1N1CCOCC1 (stereo not given)	1.2	1	-8	16	3	-7
O=C(OCn1ncc(Br)c(Br)c1=O)c1ccccc1Cl	1	.	108*	34*	.	12
CCc1ccc(C(=O)CSc2ncn[nH]2)cc1	2.4*	-6	-4	1	3	1
CCCCCC/C(C)=C1/SC(=S)NC1=O	1.2	.	-3	55*	.	14
COc1ccc2c(=O)c3c(=O)n(Cc4ccco4)c(-c4ccccc4)nc3oc2c1	0.8	14	28	58*	1	-12
Cc1cccc(N2CCN(C(=O)Cn3sc4nc(C)cc(C)c4c3=O)CC2C)c1 (stereo not given)	1.7	-5	23	6	-10	0
COC(C(=O)Nc1ccc(S(=O)(=O)N2CCCCC2)cc1)c1ccccc1 (stereo not given)	2*	.	-8	9	.	-3
CCN(CC)CCN1C(=O)C(O)=C(C(=O)/C=C/c2ccccc2)C1c1ccc(OC)c(OC)c1 (stereo not given)	.	.	.	.	0	.
c1ccc(-c2nc(N3CCOCC3)nc3ccccc23)cc1	.	.	.	.	-17	.
Cc1ccc(C)c(N2CCN(c3ncnc4c3cnn4-c3ccccc3)CC2)c1	1.1	21	-4	10	-5	1
O=C(NCc1ccc2c(c1)OCO2)C1CCCN1C(=O)Nc1ccccc1 (stereo not given)	1	-12	33*	-1	6	2
COCCn1c(C)cc(C(=O)COC(=O)c2c(C)nn(Cc3ccccc3)c2C)c1C	1.3	44	-2	0	-16	-16
Cc1csc(-c2cnn(-c3ccccc3)c2NC(=O)c2ccc(C(F)(F)F)cc2)n1	1	.	18	44*	.	0
COCCOC(=O)C1=C(C)N(C)C(=O)NC1c1ccc(Br)cc1 (stereo not given)	.	.	.	.	6	.
O=C1CC(c2ccco2)CC(O)=C1C=Nc1cc(Cl)ccc1O (stereo not given)	2.5*	-6	20	10	7	1
Cc1cc(C)c(Cc2c(C)nc3c(C(=O)NCc4ccco4)cnn3c2C)c(C)c1	1.3	.	12	44*	.	-7
CCOc1cccc(N2C(=O)CC(SC(=NCc3ccc(OC)cc3)Nc3ccccc3)C2=O)c1 (stereo not given)	.	.	.	.	-16	.
SMILES	PLAP act	Ecoli tolC	PostGolgi yeast	PostGolgi ctrl	HePTP inh	Ecoli WT expand
CC1CCN(C(=O)CSc2nc3ccccc3c(=O)n2Cc2ccc3c(c2)OCO3)CC1	1.4	.	-6	43*	.	-18
N/C(Cc1ccc(Cl)cc1)=N\OC(=O)c1ccccc1	0.9	.	-1	45*	.	1
CCOC(=O)/C(C#N)=C1\C(=O)Nc2ccccc21	.	.	.	.	4	.
C/C(=N\NC(=O)COc1ccc(Cl)cc1)c1ccc(Cl)s1	.	.	.	.	-2	.
Cc1nn(Cc2cccc(C(=O)NC3CCCCC3)c2)c(C)c1Cl	1.3	.	15	22	.	4
CCC(=O)Nc1c(C#N)c2nc3ccccc3nc2n1-c1ccccc1C	.	26	3	6	5	-17
COc1cc(-n2nnnc2SCC(=O)N2CCN(c3ccc(F)cc3)CC2)c(OC)cc1Cl	1.1	11	4	38*	2	-5
